Assay results published in ChEMBL document CHEMBL2034923, “3-aminopiperidine-based peptide analogues as the first selective noncovalent inhibitors of the bacterial cysteine protease IdeS” (J Med Chem, 2012).
Activity calls are given as the source filed them. No cut-off for these calls is given here. Where a SMILES comes first, the peptide text is derived from it.

Tests used:
[1] = tested on: Streptococcus pyogenes; assay: Inhibition of Streptococcus pyogenes His-tagged IdeS expressed in Escherichia coli BL21 using IgG1 as substrate at 30 mM incubated for 15 mins prior to substrate addition measured after 20 mins by SDS-PAGE analysis
Procedure, shortened: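 Tag-free IdeS (TEV-cleaved, repurified) preincubated 15 min at room temp with peptide or analogue (30 mM stock in 50% DMSO/phosphate pH 7.4), then IgG1 substrate added. Final IdeS 0.8 μM with 4.8×10^3 molar excess of compound. 20 min at 37 °C, quenched with iodoacetamide, IgG cleavage products detected by SDS-PAGE. Triplicates plus enzyme-free controls.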

[2] = tested on: Streptococcus pyogenes; assay: Inhibition of Streptococcus pyogenes His-tagged IdeS expressed in Escherichia coli BL21 using IgG1 as substrate at 30 mM incubated for 15 mins prior to substrate addition measured after 20 mins
Procedure, shortened: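 IdeS with tag removed (TEV cleavage, Ni2+ and size-exclusion repurification), stored in PBS. Enzyme preincubated 15 min at room temp with analogue (30 mM stock in 50% DMSO/phosphate pH 7.4) before adding human IgG1. Final IdeS 0.8 μM, analogue at 4.8×10^3 molar excess. 20 min at 37 °C, stopped with iodoacetamide. Triplicates, PBS-for-IdeS controls. Read by SPR as fraction of active IdeS from an IdeS standard curve.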

[3] = molecular target: T1, Papain (Carica papaya) (UniProt P00784); assay: Inhibition of papaya papain using Nalpa-benzoyl-DL-arginine 4-nitroanilide hydrochloride as substrate at 30 mM incubated for 10 mins prior to substrate addition measured after 2 hrs by colorimetry
T1 sequence (whole entry): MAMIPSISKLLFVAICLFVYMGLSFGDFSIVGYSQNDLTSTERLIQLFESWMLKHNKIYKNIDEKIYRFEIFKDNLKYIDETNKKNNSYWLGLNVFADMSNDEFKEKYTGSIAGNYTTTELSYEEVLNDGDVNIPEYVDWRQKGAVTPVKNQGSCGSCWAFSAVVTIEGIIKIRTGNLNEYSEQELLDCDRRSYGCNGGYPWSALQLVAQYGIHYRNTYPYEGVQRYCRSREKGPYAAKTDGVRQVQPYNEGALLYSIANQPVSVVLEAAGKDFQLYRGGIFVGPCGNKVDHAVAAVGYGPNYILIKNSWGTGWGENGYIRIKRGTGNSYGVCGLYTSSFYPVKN
Procedure, shortened: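 Papain in pH 6.2 phosphate buffer with 1.23 mM EDTA and 1.23 mM DTT, preincubated 10 min at room temp with compound (30 mM stock in 50% DMSO/phosphate pH 6.2). Final papain 0.9 μM, compound at 4.8×10^3 molar excess. Substrate added from 100 mM DMSO stock, 2 h at 37 °C, stopped with acetic acid, Abs405 read. Duplicates on two occasions. Activity relative to no-inhibitor control.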

[4] = molecular target: T2, Streptopain (Streptococcus pyogenes) (UniProt P0C0J0); assay: Inhibition of Streptococcus pyogenes 5448 SpeB using n-bezoyl-proline-phenylalanine-arginine-p-nitroanilide hydrochloride as substrate at 30 mM incubated for 15 mins prior to substrate addition measured after 30 mins by colorimetry
T2 sequence (whole entry): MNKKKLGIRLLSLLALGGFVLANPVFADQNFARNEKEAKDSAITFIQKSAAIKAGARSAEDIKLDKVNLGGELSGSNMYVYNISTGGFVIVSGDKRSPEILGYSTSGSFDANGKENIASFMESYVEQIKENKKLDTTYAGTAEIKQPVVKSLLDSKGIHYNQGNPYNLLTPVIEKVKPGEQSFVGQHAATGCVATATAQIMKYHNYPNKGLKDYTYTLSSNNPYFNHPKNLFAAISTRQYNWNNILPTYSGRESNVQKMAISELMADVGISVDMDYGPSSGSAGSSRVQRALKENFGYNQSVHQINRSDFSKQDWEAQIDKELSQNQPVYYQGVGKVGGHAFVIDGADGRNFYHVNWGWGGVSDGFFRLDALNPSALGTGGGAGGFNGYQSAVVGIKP
Procedure, shortened: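 SpeB purified from S. pyogenes 5448 culture supernatant (ammonium sulfate precipitation, ion exchange), activated with 2 mM DTT 30 min at 37 °C. Activated enzyme preincubated 15 min at room temperature with analogue (30 mM stock in 50% DMSO/phosphate pH 7.4; 4.8×10^3 molar excess over 0.28 μM final SpeB). Then 1 mM BPFA substrate in 0.1 M phosphate pH 6 added; OD405 change recorded. Activity expressed relative to uninhibited enzyme.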

[5] = Inhibition of Streptococcus pyogenes His-tagged IdeS expressed in Escherichia coli BL21 using IgG1 as substrate by SDS-PAGE analysis
Procedure, shortened: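 Ki by competitive-inhibition fit of initial velocities. 2 μM IdeS with repurified polyclonal IgG at 150, 100, 50, 20 or 10 μM, inhibitor at 5, 2, 0.5 mM or 5, 2.5, 1 mM. Initial cleavage read by non-reducing SDS-PAGE densitometry of IgG, single-cleaved IgG, F(ab')2 and 1/2Fc bands, weighted by mass.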

[6] = Selectivity ratio of Ki for Streptococcus pyogenes IdeS to Ki for papaya papain

Compound	inhibition [1]	inhibition [2]	inhibition [3]	inhibition [4]	Ki [5]	Ratio Ki [6]
NCC(=O)NCC(=O)N1CCC[C@H]1C(=O)N[C@@H](CO)C(=O)O (H-GGPS-OH)	inactive					
H-ELLGG-OH	inactive					
NCC(=O)N1CCC[C@H](N2CCC[C@H]2C(N)=O)C1		Active				
H-LLGGPS-OH	inactive					
CC(C)C[C@H](N)C(=O)NCC(=O)NCC(=O)N1CCC[C@H]1C(=O)O (H-LGGP-OH)	inactive	Active				
CC(C)C[C@H](N)C(=O)N1CCC[C@H](NCC(=O)N2CCC[C@H]2C(N)=O)C1		Active	Active	inactive		
CCN(CC(N)=O)[C@H]1CCCN(C(=O)[C@H](CC(C)C)NC(=O)[C@@H](N)CC(C)C)C1		Active		Active		
NC(=O)[C@@H]1CCCN1C(=O)CN[C@@H]1CCCNC1		Active	Active			
CC(C)C[C@H](NC(=O)[C@@H](N)CC(C)C)C(=O)N1CCC[C@H](NCC(N)=O)C1		Active		inactive		
NCC(=O)NCC(=O)O (H-Gly-Gly-OH)	inactive	Active				
H-PELLGGPS-OH	inactive					
CC(C)C[C@H](N)C(=O)NCC(=O)N1CCC[C@@H](N2CCC[C@H]2C(N)=O)C1		Active	Active	Active		
CC(C)C[C@H](NC(=O)[C@@H](N)CC(C)C)C(=O)N1CCC[C@@H](NCC(N)=O)C1		Active		inactive		
NCC(=O)N1CCC[C@@H](N2CCC[C@H]2C(N)=O)C1		Active				
CC(C)C[C@H](NC(=O)[C@@H](N)CC(C)C)C(=O)NCC(=O)NCC(=O)O (H-LLGG-OH)	inactive	Active		Active		
CC(C)C[C@H](N)C(=O)N1CCC[C@@H](NCC(N)=O)C1		Active	inactive	inactive	5.7 mM	16
CC(C)C[C@H](N)C(=O)N1CCC[C@H](NCC(N)=O)C1		Active	inactive	inactive		
CCN(CC(N)=O)[C@@H]1CCCN(C(=O)[C@H](CC(C)C)NC(=O)[C@@H](N)CC(C)C)C1		Active		Active		
NC(=O)CN[C@H]1CCCNC1		Active	inactive	inactive	6.7 mM	16
CC(C)[C@H](NC(=O)[C@H](CO)NC(=O)[C@@H]1CCCN1C(=O)CN)C(=O)O (H-GPSV-OH)	inactive					
NC(=O)CN[C@@H]1CCCNC1		Active	inactive	inactive		
NC(=O)[C@@H]1CCCN1C(=O)CN[C@H]1CCCNC1		Active				
CC(C)C[C@H](N)C(=O)NCC(=O)N1CCC[C@H](N2CCC[C@H]2C(N)=O)C1		Active		Active		
CC(C)C[C@H](N)C(=O)N1CCC[C@@H](NCC(=O)N2CCC[C@H]2C(N)=O)C1		Active		inactive		
